Source: ChEMBL document CHEMBL1142362, “Synthesis and biological activity of simplified denoviose-coumarins related to novobiocin as potent inhibitors of heat-shock protein 90 (hsp90)” (Bioorg Med Chem Lett, 2008)
Activity calls are given as the source filed them. No cut-off for these calls is given here.

What was measured:
MCF7 [1] = test: Inhibition of HSP90 in human MCF7 cells assessed as decrease in ERalpha level at 100 uM after 16 hrs by Western blot analysis; type: cell-based
Summary of the method: (§1)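 Treated MCF-7 cell lysates were immunoblotted using the primary antibodies ERα (HC20) and Raf-1 (C12), with detection by a peroxidase-labelled secondary antibody. The control lysate came from DMSO-exposed cells. A nonspecific band served as the loading control.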

MCF7 [2] = test: Inhibition of HSP90 in human MCF7 cells assessed as decrease in Raf-1 level at 100 uM after 16 hrs by Western blot analysis; type: cell-based; summary of the method: as §1
MCF7 [3] = test: Reversal of inhibition of HSP90 in human MCF7 cells assessed as decrease in ERalpha level at 100 uM after 16 hrs in presence of MG132 by Western blot analysis; type: cell-based
MELN [4] = test: Effect on estradiol-induced transcription in human MELN cells assessed as inhibition of luciferase activity at 200 uM after 18 hrs relative to control; type: functional, cell-based
Summary of the method: (§2)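 MELN breast cancer cells were treated for 18 h with the compounds, with or without 0.1 nM estradiol. Luciferase activity was measured and expressed as fold induction relative to untreated control cells.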

MCF7 [5] = test: Antiproliferative activity against human MCF7 cells after 72 hrs by MTT assay; type: functional, cell-based; conditions: MCF7, 72 h
Summary of the method: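 MCF-7 cells were seeded at 5000 cells/well and, after 24 h, exposed to serial dilutions for 72 h. Survival was read by MTT. IC50 is the concentration giving 50% growth inhibition versus vehicle-treated cells. Values are the means of three experiments run in sextuplicate, with standard deviation.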

MELN [6] = test: Effect on estradiol-induced transcription in human MELN cells assessed as increase in luciferase activity at 200 uM after 18 hrs relative to control; type: functional, cell-based; summary of the method: as §2
MCF7 [7] = test: Inhibition of HSP90 in human MCF7 cells assessed as decrease in progesterone receptor A level; type: cell-based
Summary of the method: (§3)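 MCF-7 cells were exposed to increasing concentrations, and lysates were immunoblotted for PRA and PRB with a PR (Ab-8) primary antibody and a peroxidase-labelled secondary antibody. The control was a DMSO-exposed lysate. A nonspecific band served as the constant loading reference.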

MCF7 [8] = test: Inhibition of HSP90 in human MCF7 cells assessed as decrease in progesterone receptor B level; type: cell-based; summary of the method: as §3

Row | IC50 (MCF7 [5]) [µM] | Structure (SMILES) | Activity (MCF7 [1]) | Activity (MCF7 [2]) | Activity (MCF7 [3]) | Activity (MELN [4]) | Activity (MELN [6]) | Activity (MCF7 [7]) | Activity (MCF7 [8])
1 |  | CCCCCCCCCCCCC(=O)Nc1c(-c2cc(OC)c(OC)c(OC)c2)c2ccccc2oc1=O | inactive | inactive |  |  |  |  | 
2 | 40 | COc1cc(C(=O)Nc2c(OS(=O)(=O)c3ccc(C)cc3)c3ccccc3oc2=O)cc(OC)c1OC | Active | inactive | Active | Active |  |  | 
3 |  | COc1ccc(-c2c(NC(=O)c3ccc(OC)cc3OC)c(=O)oc3ccccc23)cc1 | inactive | inactive |  |  |  |  | 
4 |  | CC1(C)C=Cc2cc(C(=O)Nc3c(O)c4ccccc4oc3=O)ccc2O1 | inactive | inactive |  |  | Active |  | 
5 |  | CCCC(=O)Nc1c(-c2cc(OC)c(OC)c(OC)c2)c2ccccc2oc1=O | inactive | inactive |  |  |  |  | 
6 |  | COc1ccc2cc(C(=O)Nc3c(O)c4ccccc4oc3=O)c(=O)oc2c1 | Active | Active | Active |  |  |  | 
7 |  | COc1cccc(OC)c1C(=O)Nc1c(O)c2ccccc2oc1=O | Active | Active | Active |  |  |  | 
8 | 50 | CCCCCCCCCCCCC(=O)Nc1c(OS(=O)(=O)c2ccc(C)cc2)c2ccccc2oc1=O | Active | Active | Active | Active |  |  | 
9 |  | COc1ccccc1CC(=O)Nc1c(O)c2ccccc2oc1=O | Active | Active | Active |  |  |  | 
10 |  | CC1(C)CCc2cc(C(=O)Nc3c(O)c4ccccc4oc3=O)ccc2O1 | Active | Active | Active |  |  |  | 
11 |  | COc1ccccc1CC(=O)Nc1c(OS(=O)(=O)c2ccc(C)cc2)c2ccccc2oc1=O |  |  |  | Active |  |  | 
12 | 75 | CCCC(=O)Nc1c(OS(=O)(=O)c2ccc(C)cc2)c2ccccc2oc1=O | Active | Active | Active | Active |  |  | 
13 |  | COc1ccc(-c2c(NC(=O)c3cc(OC)c(OC)c(OC)c3)c(=O)oc3ccccc23)cc1 | inactive | inactive |  |  |  |  | 
14 |  | CCCC(=O)Nc1c(O)c2ccccc2oc1=O | inactive | inactive |  | Active |  |  | 
15 |  | CC(=O)Nc1c(O)c2ccccc2oc1=O | Active | Active | Active |  |  |  | 
16 |  | CCCCCCCCCCCCC(=O)Nc1c(-c2ccc(Cl)cc2)c2ccccc2oc1=O | inactive | inactive |  |  |  |  | 
17 |  | CCCCCCCCCCCCC(=O)Nc1c(-c2ccc(OC)cc2)c2ccccc2oc1=O | Active | Active | Active |  |  |  | 
18 | 35 | Cc1ccc(S(=O)(=O)Oc2c(NC(=O)c3ccc4c(c3)C=CC(C)(C)O4)c(=O)oc3ccccc23)cc1 | Active | Active | Active | Active |  | Active | Active
19 | 70 | Cc1ccc(S(=O)(=O)Oc2c(NC(=O)C3=Cc4ccccc4OC3)c(=O)oc3ccccc23)cc1 | Active | Active | Active | Active |  |  | 
